From PubChem BioAssay
JNK3 inh: JNK3 kinase activity inhibitors, primary screen, biochemical, human, purified enzyme; Mitogen-activated protein kinase 10 (Homo sapiens), P53779; HTS; inhibition, % at 8 µM; 60,000 compounds, 0.61% hits; AID 746, 2007; in the data active = inhibition above about 17%;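 also: 0% = DMSO and 100% = reference inhibitor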
HEK293 NFkB inh: inhibitors of PMA/ionomycin-induced NF-kB reporter, primary screen, antigen receptor NF-kB inhibitor project, cell-based, HEK-293 luciferase reporter, luminescence | HEK-293 NF-kB luciferase reporter | inhibition, % at 3 µM | 62,000 compounds, 0.21% hits;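 active = inhibition above the mean of all tested compounds plus 3 SD, cut at about 40% in these data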;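 also: 0% = stimulated DMSO wells and 100% = 10 µM reference inhibitor 5653914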
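System: NF-kB luciferase reporter HEK-293 cells | Replication: Single test | Control set: DMSO vs reference inhibitor | Evaluation: % inhibition | Schedule: 1 h pretreatment, 16 h stimulation, 37 °C | Probe or stimulus: PMA with ionomycin | Compound dosing: One dose, 3 µM | Detection: Luciferase luminescence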
RORa activator: activators of orphan receptor RORA, primary screen, cell-based, luminescence; Nuclear receptor ROR-alpha (Homo sapiens), P35398; activation, % at 10 µM; AID 560, 2006; 65,000 compounds, 1.5% hits; CHO-K1 Gal4-RORA LBD luciferase reporter; percent increase over mock-subtracted basal signal;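 active = activation above the mean of all tested compounds plus 3 SD, cut at about 49% in these data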;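 also: 0% = DMSO-treated RORA cells and 100% = added signal equal to DMSO minus mock-transfected cells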
Target sequence (P35398 whole entry, looked up, the tested form may be a part): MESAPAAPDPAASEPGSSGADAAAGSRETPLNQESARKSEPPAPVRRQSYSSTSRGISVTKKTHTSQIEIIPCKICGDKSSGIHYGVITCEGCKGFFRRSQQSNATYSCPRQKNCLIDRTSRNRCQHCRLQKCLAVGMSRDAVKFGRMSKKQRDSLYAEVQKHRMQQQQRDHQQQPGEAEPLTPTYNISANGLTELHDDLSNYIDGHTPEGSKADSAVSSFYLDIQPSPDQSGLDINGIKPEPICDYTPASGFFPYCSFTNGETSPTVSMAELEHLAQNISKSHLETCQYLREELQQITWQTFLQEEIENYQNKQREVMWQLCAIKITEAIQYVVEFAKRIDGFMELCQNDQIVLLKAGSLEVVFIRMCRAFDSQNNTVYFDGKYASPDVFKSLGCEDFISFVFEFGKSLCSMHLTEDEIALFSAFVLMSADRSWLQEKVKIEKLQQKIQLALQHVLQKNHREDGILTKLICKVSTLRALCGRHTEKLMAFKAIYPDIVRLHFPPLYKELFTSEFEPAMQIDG
SF-1 act: activators of human SF-1, primary screen, cell-based, CHO-K1, Gal4-SF-1 LBD, luciferase luminescence. AID 522, 2006. activation, % at 10 µM. 65,000 compounds, 1.9% hits. Steroidogenic factor 1 (Homo sapiens), Q13285. CHO-K1 Gal4-SF-1 LBD luciferase reporter; % increase over DMSO SF-1-specific signal;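 active = activation above the mean activation of all tested compounds plus 3 SD, cut at about 50% in these data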
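Material: CHO-K1 cells with Gal4–hSF-1 LBD chimera plus Gal4-driven luciferase / Input: 4,000 CHO-K1 cells per well / Incubation: compound exposure 20 h at 37 °C / Signal: luminescence read 15 min after SteadyLite luciferase reagent, after room-temperature equilibration / Read-out: percent activation versus DMSO / Benchmarks: DMSO negative control and −SF1 background wells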
D1 allo mod: D1 CRE-luciferase signal change, two-sided – cell-based, HEK293 D1, dopamine EC30, D1 allosteric modulator project, primary screen | 58,000 compounds, 5.9% hits | D(1A) dopamine receptor (Homo sapiens), P21728 | dopamine EC30 potentiation; actives deviate in either direction | B-score at 10 µM;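 active = luminescence count or its row- and column-corrected plate score outside the 99.7% band of the plate's sample wells, on either side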
* = called active by the depositor; . = no result shown. A selection: hits, their analogues and other compounds. The true share with any hit is near 7.9%.

SMILES	JNK3 inh	HEK293 NFkB inh	RORa activator	SF-1 act	D1 allo mod
Cc1ccc(-c2cc(-c3cccc(F)c3)n[nH]2)c(O)c1	-3.5	-31.1	68.4*	52.6*	-2.66
CCN(CC)S(=O)(=O)c1ccc(Cl)c(C(=O)NC)c1	3.0	9.2	-10.4	-11.7	-5.2*
CCOc1ccc(C(=O)Nc2ccc(Cl)cn2)cc1Cl	6.4	-39.4	86.3*	49.0	-1.03
CCN(C#N)c1nc(N(C)C)nc(N(C)C)n1	0.4	1.8	-7.6	-19.4	.
Cc1nc2cc(NC(=O)N3c4ccccc4CC3C)ccc2o1 (stereo not given)	10.8	-39.6	40.9	79.4*	-0.932
CC1(C)NC(=O)N(CC(O)CN2CCCCC2)C1=O (stereo not given)	4.0	0.4	8.6	50.8*	0.74
O=S(=O)(c1cc(F)cc(F)c1)N1CCN(c2ncccn2)CC1	.	11.0	-4.6	4.1	0.0426
Cc1nn(-c2ccccc2)c2c1C1(C(=O)N(C(C)C)c3ccccc31)C(C#N)=C(N)O2 (stereo not given)	-5.7	3.8	15.5	-16.3	-0.558
N#CC1=C2SCC(O)(c3ccccc3)N2C(=O)CC1c1cccs1 (stereo not given)	7.4	47.5*	0.5	-0.2	0.713
CSc1nsc(SCC(=O)Nc2c(C)n(C)n(-c3ccccc3)c2=O)n1	-6.4	13.2	-17.1	-15.4	-0.0734
Cc1ccccc1CS(=O)(=O)Cc1ccc(C(=O)NCc2cccnc2)o1	0.5	9.6	22.1	8.7	-0.118
CCOC(=O)CSc1nnc(-c2ccco2)n1-c1ccccc1	3.0	16.1	-3.0	10.3	0.59
CCOc1ccc2nc(N3CCC(C(=O)N4CCN(c5ncccn5)CC4)CC3)sc2c1	-2.3	9.4	69.5*	17.5	-0.449
CCOC(=O)c1[nH]c2c(c1C)C(=O)CC(c1ccco1)C2 (stereo not given)	8.0	41.3*	-25.9	-43.2	-0.787
CCOc1ccc2nc(SCC(=O)c3cccs3)sc2c1	7.2	-21.2	26.0	54.0*	1.04
CCOC(=O)c1c(C)[nH]c(C(=O)Nc2ccc3c(c2)OCO3)c1C	7.0	-40.3	58.9*	132.1*	-3.24
Cc1ccc2c(c1)cc(CN(Cc1ccccc1)C(=O)N(C)C)c1nnnn12	5.9	4.3	-3.2	0.0	1.38
CC1(C)CC(=O)C(C(C2=C(O)CC(C)(C)CC2=O)c2cccc(O)c2)C(=O)C1 (stereo not given)	-0.3	10.0	-8.7	-1.0	0.0738
O=C(Nc1cccc(-c2nnc(-c3ccccc3)o2)c1)c1ccc(Br)o1	8.0	13.3	10.7	67.0*	-0.907
CC1(C)CC(=O)N(c2ccccc2)C1(C)O (stereo not given)	2.6	14.2	-0.7	-12.1	0.0259
O=C(CN(Cc1ccc2c(c1)OCO2)C(=O)CNS(=O)(=O)c1ccccc1)NCc1ccco1	-1.1	3.9	6.4	1.6	.
CCCn1c(=O)c2ccccc2n2c(SCC(=O)c3cc(C)n(CCOC)c3C)nnc12	4.3	-1.2	-7.0	-3.6	2.24*
COc1ccc(S(=O)(=O)N(CC(=O)NCC2CCCO2)c2ccccc2)cc1OC (stereo not given)	3.9	15.8	-0.6	7.3	-0.158
CCCn1c(=O)c2ccccc2n2c(SCCOc3ccc(C)cc3)nnc12	0.7	11.2	-20.0	-2.7	.
CC(=O)NC(C)C(=O)OCc1ccc(Cl)cc1Cl (stereo not given)	0.2	20.9	-18.0	6.0	.
SMILES	JNK3 inh	HEK293 NFkB inh	RORa activator	SF-1 act	D1 allo mod
CCCCc1cc(O)c(CCCC)c(O)c1	4.9	-5.2	49.9*	34.9	2.44
CC1CCN(c2nc3ccc(C(=O)O)cc3s2)CC1	-7.4	82.8*	-92.3	-93.7	.
C=CCn1c(SCC(=O)Nc2ccc3c(c2)OCO3)nnc1-c1ccccc1O	-2.4	12.5	-8.5	-10.3	-1.3
C=C(C)Cn1c(NCCC)nc2c1c(=O)n(C)c(=O)n2C	-6.4	8.9	5.9	-22.7	0.414
COc1cc2ccccc2cc1C(=O)N1CCN(C)CC1	-1.9	-1.6	-16.1	-11.9	-1.3
O=C(NCC1CCCO1)c1ccc2nc(N3CCCCC3)sc2c1 (stereo not given)	5.9	-57.8	59.4*	53.9*	0.283
Cn1c(=O)c2c(ncn2CC(O)CNc2ccc(Br)cc2)n(C)c1=O (stereo not given)	-7.4	8.3	5.3	-4.5	0.346
Cc1ccc(NC(=O)NC2CCCCC2)cc1Cl	-4.2	-47.9	105.5*	73.8*	-1.34
Clc1ccccc1OCc1nc(-c2ccncc2)no1	-1.6	-28.4	54.5*	91.5*	.
N#Cc1c(NC(=O)CSc2ncn[nH]2)sc2c1CCCCC2	0.3	54.0*	-87.9	-88.2	-4.57*
O=C(c1cc2nc(-c3ccc(F)cc3)cc(C(F)(F)F)n2n1)N1CCCC1	0.8	6.1	-6.6	-5.0	0.971
Cc1cc(OCC(=O)N2CCCC2)ccc1Cl	6.2	-14.9	18.4	50.8*	-0.283
O=C(NC1=NCCS1)c1ccc(OCC2CCCO2)cc1 (stereo not given)	3.7	-18.9	36.4	49.0	-3.03*
COc1ccccc1N1C(=O)CC(Nc2ccc(N3CCOCC3)cc2)C1=O (stereo not given)	-1.7	3.8	-20.6	4.9	0.365
O=C(NCc1ccccc1)c1cnc2n(c1=O)CCS2	-4.4	10.6	2.2	-4.1	-3.47*
Cn1c(=O)c(C(=O)Nc2cnccn2)c(O)c2ccccc21	-0.5	2.9	52.5*	28.8	0.373
CC(C)C(NC(=O)CNC(=O)OC(C)(C)C)C(=O)NCc1ccccc1 (stereo not given)	-3.6	13.3	-12.8	6.6	0.218
Cc1cccc(-n2ncc3c(N4CCCC4)ncnc32)c1	1.0	-18.1	-38.4	-22.8	-7.31*
CCCOC(=O)c1ccc(Nc2cc(C)nc3ncnn23)cc1	-1.5	22.7	-20.0	-6.1	-1.73
Cc1nnc(SCCn2c(N3CCC(C)CC3)nc3c2c(=O)[nH]c(=O)n3C)s1	0.1	8.9	-9.2	23.0	-0.171
CCN(CC)S(=O)(=O)c1ccc2oc(C(=O)NCc3ccc(F)cc3)c(C)c2c1	.	27.6	27.3	12.0	.
O=c1c2cc(N3CCOCC3)ccc2[nH]c(=S)n1CCCN1CCN(c2ccccc2F)CC1	.	5.6	3.9	8.1	-6.73*
CC(=O)Oc1ccc2cc(-c3nc4ccccc4n3C)c(=O)oc2c1	3.5	-10.3	76.1*	64.6*	-1.02
COc1cccc2c(=O)c(SC(F)(F)C(F)C(F)(F)F)c(C)[nH]c12 (stereo not given)	1.9	.	45.9	50.7*	-0.752
Cn1c(N2CCOCC2)nc2c1c(=O)n(Cc1ccc(Cl)cc1)c(=O)n2C	-8.2	.	4.6	-2.6	4.41*
COc1ccc(NC(=O)CCCCn2c(=O)[nH]c3ccccc3c2=O)cc1	20.8*	8.8	-8.8	-0.2	0.401
COc1ccc(NC(=O)CSc2nncs2)cc1OC	0.8	22.6	-1.8	7.8	0.00509
COc1cc(OC)cc(-c2cc3nc4c(c(N5CCN(c6ncccn6)CC5)n3n2)CCCC4)c1	-1.9	18.8	0.7	-6.8	.
